In ChEMBL document CHEMBL1130077, “Synthesis and antitumor properties of N-[2-(dimethylamino)ethyl]carboxamide derivatives of fused tetracyclic quinolines and quinoxalines: a new class of putative topoisomerase inhibitors” (J Med Chem, 1997):

Experiments:
[1] = Inhibitory concentration against Murine Lewis lung carcinoma (LLC) cell proliferation; format: functional, cell-based; settings: Mus musculus
Method in brief: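 Lewis lung carcinoma (LLTC) cells plated at 10³ per well and exposed to drug for 4 days. Growth was measured by sulforhodamine assay. IC50 is the concentration giving 50% of control cell number. Independent assays were run in duplicate, with a coefficient of variation of 12%.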

[2] = Inhibitory concentration to reduce cell number to 50% of Murine P388 leukemia cell culture; format: functional, Mus musculus
Method in brief: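 Murine P388 leukemia cells seeded at 4.5 × 10³ per well and grown 3 days with drug. Growth was read by [³H]TdR uptake. IC50 is the drug concentration that reduces cell number to 50% of control cultures. Independent assays were run in duplicate, with a coefficient of variation of 12%.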

[3] = Ratio of inhibitory concentration of Human Jurkat leukemia D (JLD) and Human Jurkat leukemia C (JLC); format: functional
Method in brief: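 Parental Jurkat (JL_C) and its amsacrine-resistant (JL_A) and doxorubicin-resistant (JL_D) derivatives, each seeded at 3.75 × 10³ per well for 4 days of drug exposure. Sulforhodamine assay gave IC50 (50% of control cell number). The ratio is resistant-line IC50 over JL_C IC50. Duplicate assays; coefficients of variation 9.3% (JL_A) and 5.7% (JL_D).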

[4] = Inhibitory concentration against Human Jurkat leukemia (JLC) cell proliferation; format: functional
Method in brief: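 Human Jurkat leukemia (JL_C) cells at 3.75 × 10³ per well, cultured 4 days with drug. Sulforhodamine read-out. IC50 is the concentration reducing cell number to 50% of untreated controls. Duplicate independent assays, coefficient of variation 6.3%.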

[5] = Ratio of inhibitory concentration of Human Jurkat leukemia A (JLA) and Human Jurkat leukemia C (JLC); format: functional
Method in brief: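 Human Jurkat leukemia cells (JLC) and their amsacrine-resistant derivative (JLA) were seeded at 3.75 × 10³ cells/well and grown 4 days with drug. Growth was read by sulforhodamine assay. IC50 is the drug level cutting cell number to 50% of control cultures; the ratio is IC50(JLA)/IC50(JLC). Independent assays were run in duplicate; CVs were 9.3% (JLA) and 6.3% (JLC).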

Compound	IC50 [1]	IC50 [2]	IC50 ratio [3]	IC50 [4]	IC50 ratio [5]
CN(C)CCNC(=O)c1cccc2cc3[nH]c4ccccc4c3nc12	0.29 µM	0.37 µM	1.1	0.45 µM	1
CN(C)CCNC(=O)c1cc(Cl)cc2[nH]c3c4ccccc4nc-3nc12	0.36 µM	15 µM	1.3	0.3 µM	1.2
CN(C)CCNC(=O)c1cccc2cc3oc4ccccc4c3nc12	0.21 µM	0.17 µM	1.2	0.43 µM	1.2
CN(C)CCNC(=O)c1cccc2[nH]c3c4ccccc4nc-3nc12	0.99 µM	0.67 µM	1	1.4 µM	0.9
CN(C)CCNC(=O)c1cccc2cc3sc4ccccc4c3nc12	0.066 µM	0.046 µM	1.6	0.17 µM	1.5
CN(C)CCNC(=O)c1cccc2cc3ccccc3nc12		0.098 µM		0.58 µM	
COc1cc([C@@H]2c3cc4c(cc3[C@@H](O[C@@H]3O[C@@H]5CO[C@@H](C)O[C@H]5[C@H](O)[C@H]3O)[C@H]3COC(=O)[C@H]23)OCO4)cc(OC)c1O [ETOPOSIDE]	0.18 µM	0.025 µM	90	0.16 µM	13
COc1cccc2c1C(=O)c1c(O)c3c(c(O)c1C2=O)C[C@@](O)(C(=O)CO)C[C@@H]3O[C@H]1C[C@H](N)[C@H](O)[C@H](C)O1 [DOXORUBICIN]	0.022 µM	0.015 µM	90	0.0096 µM	4.4
CN(C)CCNC(=O)c1cccc2cc3c(nc12)C(=O)c1ccccc1-3	0.15 µM	0.085 µM	0.9	0.37 µM	0.9
CN(C)CCNC(=O)c1cccc2cc3c(nc12)-c1ccccc1C3=O	0.091 µM	0.13 µM	0.9	0.18 µM	1.2
COc1cc(NS(C)(=O)=O)ccc1Nc1c2ccccc2nc2ccccc12 [AMSACRINE]	0.012 µM	0.02 µM	74	0.037 µM	85
CN(C)CCNC(=O)c1cccc2nc3c(nc12)-c1ccccc1C3=O	0.88 µM	0.7 µM	1.1	1.1 µM	1
CN(C)CCNC(=O)c1cccc2nc3sc4ccccc4c3nc12	0.11 µM	0.1 µM	2.7	0.15 µM	1.9
CN(C)CCNC(=O)c1cc(Cl)cc2nc3c(nc12)oc1ccccc13	1.4 µM	6.8 µM	> 1.3	1.5 µM	1.2
CN(C)CCNC(=O)c1cccc2cc3c(nc12)-c1ccccc1S3(=O)=O	0.43 µM	1.8 µM	4.2	0.86 µM	3.2
CN(C)CCNC(=O)c1cccc2cc3c(nc12)-c1ccccc1C3	0.19 µM	0.088 µM	1.9	0.32 µM	1.8
CN(C)CCNC(=O)c1cccc2nc3c(nc12)oc1ccccc13	1.7 µM	2.2 µM	1	2.6 µM	1
CN(C)CCNC(=O)c1cc(Cl)cc2[nH]c3nc4ccccc4c-3nc12	0.7 µM	1.6 µM	0.9	0.98 µM	0.8
CN(C)CCNC(=O)c1cccc2c(C(=O)NCCN(C)C)c3sc4ccccc4c3nc12	0.03 µM	0.025 µM	0.9	0.034 µM	0.5
CN(C)CCNC(=O)c1cccc2nc3c(nc12)-c1ccccc1C3	0.39 µM	0.36 µM	1	0.55 µM	1
CN(C)CCNC(=O)c1cc(Cl)cc2nc3oc4ccccc4c3nc12	> 2 µM	5.8 µM		> 2 µM	
CC[C@@]1(O)C(=O)OCc2c1cc1n(c2=O)Cc2cc3ccccc3nc2-1 [CAMPTOTHECIN]	0.033 µM		1.4	0.0056 µM	2
